The EternaBench riboswitch data

System: MS2 coat protein
Assay: apparent Kd, MS2 coat protein; higher = weaker binding; RNA-MaP array; FMN 200 µM where present
How it was run: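 Designs were transcribed by stalled E. coli RNA polymerase on Illumina sequencing-chip clusters. They were titrated with SNAP-549-labelled MS2 coat protein from 0.7 or 1.5 nM, doubling to 3 µM, without and then with constant ligand. Buffer: 100 mM Tris-HCl pH 7.5, 80 mM KCl, 4 mM MgCl2, BSA, DTT, yeast tRNA, Tween-20. Green signal was normalised to red-channel RNA signal and control-cluster median Fmax. Apparent Kd is the median of filtered per-cluster binding-curve fits.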

[1] = designed as: OFF switch for flavin mononucleotide, no ligand
[2] = ligand present: flavin mononucleotide, designed as: OFF switch for flavin mononucleotide
[3] = designed as: ON switch for flavin mononucleotide, no ligand
[4] = ligand present: flavin mononucleotide, designed as: ON switch for flavin mononucleotide

| Sequence | apparent Kd [1] [nM] | apparent Kd [2] [nM] | apparent Kd [3] [nM] | apparent Kd [4] [nM] |
| --- | --- | --- | --- | --- |
| GUCGUGCAGCUUUGCUGUACGAGUACAUGAGGAUCACCCAUGUAGGAUAUGGUACGCUUUGCGUGCCAGAAGGACGUGCGUUGG | 48 | 134 |  |  |
| GUCGUUUCUGAGGAUAUUAUUUUUUUCGAUUGAUAAGAAGGCAGUACAUGAGGAUCACCCAUGUGGGUUGUCUG | 30 | 97.3 |  |  |
| GUCUCGAUGUAGAAGGCCGCGUCCGGCUCACGCGGAGGAUAUACAUGAGGAUCACCCAUGUGUCUGUGGCUUAUAUGUUACGGA | 70.8 | 68.3 |  |  |
| GUCUGGCUAGGAUAUACAGUGUCCACGAGUUAGUUGCUCUAACAUGAGGAUCACCCAUGUAGAAGGAGCGAGAA | 20.5 | 63.7 |  |  |
| GUCUUACAUGAGGAUCACCCAUGUGAGGAUAUAUGUGGUGUUGAGAAAUUGGUGUUGUAUAGAAGGCGCGUGAU | 25.5 | 24.8 |  |  |
| GUCUUCCUAGGAUAUACAUGAGGAUCACCCAUGUACAGUUUCGUCAAAGGAUAAUCGCGUAGAAGGAGGUGGAU | 16.5 | 23.6 |  |  |
| GUCUUGUUAGGAUAUCUUACUUUUGCAUCAUAGUAACCAUUGGAGAAGGGACAUGAGGAUCACCCAUGUUUGGU | 34.6 | 30 |  |  |
| GUGAACCGUAGGUCGCUGGCUGCACAGGAUAUGAAGGCGUACAUGAGGAUCACCCAUGUUCCCUAUCAGAAGGGUGACAGGAAA |  |  | 14.8 | 8.85 |
| GUGACGAAUGUAGGAUAUGCUGAGGAAUACUCAGCAGAAGGACAUGAGGAUCACCCAUGUACUAAUAGUGAUAAUAAACGUCAC | 15.6 | 77.6 |  |  |
| GUGACGAUGUAAGGAUAUGCUGAGGAUAACUCAGCAGAAGGUACAUGAGGAUCACCCAUGUAACGUCACAAUAAUAAUAAUAAU | 12.3 | 22.9 |  |  |
| GUGAGUAGUCAGGAUAUGCUGUACAAAAGUACAGCAGAAGGGAUUACAUGAGGAUCACCCAUGUUUACUUCAUG | 73.1 | 279 |  |  |
| GUGAUCUGAGUGAGGAUAUCCUUUAAGUAAUUGCAGGAGAAGGCACAUGAGGAUCACCCAUGUACAUCUUCGCG | 36.1 | 119 |  |  |
| GUGCAAUGAGGAUAUACGUAGGUGAACAUCUGUGUGCUCCUACAUGAGGAUCACCCAUGUAGAAGGCAUGUCAC | 12.3 | 22.6 |  |  |
| GUGCACACUCGAGGAUAUCGGAGAGGACUCCUUCGAGAAGGCGAUUCGUGCCGUGUUAUUCUGGACAUGAGGAUCACCCAUGUG |  |  | 126 | 38.2 |
| GUGCACACUCGAGGAUAUCGGAGUUUUUUUCUUCGAGAAGGCGAUUCGUGCCGUGUUAUUUUGGACAUGAGGAUCACCCAUGUG |  |  | 79.9 | 34.4 |
| GUGCACAUUCGAGGAUAUCGGAGAGAGAUCGUUCGAGAAGGCGAUUCAUGAUGUAUUAUCCUGGACAUGAGGAUCACCCAUGUG |  |  | 105 | 89.3 |
| GUGCAUACGUGAGGAUAUGUAUUAGAUAGUGGUACAGAAGGCAUGUCAGAUGACAUGAGGAUCACCCAUGUUGGCACAAUGCGC |  |  | 137 | 30.5 |
| GUGCCGAACCUAGGAUAUCUUAUCGGGUUCCGCCGUGGCUUAGCGACAUGAGGAUCACCCAUGUAAGAGAAGGAGGUGGCGGAG | 128 | 135 |  |  |
| GUGCCGUUGGCUCGACGACCGCUGCAGGAUAUCACAUGAGGAUCACCCAUGUGACUCUGCCCAUGUGAGAAGGGCGGCUGUGUG | 18.9 | 34.7 |  |  |

| Sequence | apparent Kd [1] [nM] | apparent Kd [2] [nM] | apparent Kd [3] [nM] | apparent Kd [4] [nM] |
| --- | --- | --- | --- | --- |
| GUGCCUUGGAAGAAGGCCGAUAGCAAAGCUAUCGGAGGAUAUUCAUACCGGAAACGGACAUGAGGAUCACCCAUGUGGCACAAA |  |  | 15.3 | 6.96 |
| GUGCCUUGGGAGAAGGUUAUUAGCAAAGCUAUUAAAGGAUAUUCAUACCGGAAACGGACAUGAGGAUCACCCAUGUGGCACAAA |  |  | 1630 | 122 |
| GUGCCUUGGUAGAAGGCCCAAUGCAAAGCAUAGGGAGGAUAUACAUAUAAUAAAUAAACAUGAGGAUCACCCAUGUGGCACAAA |  |  | 10.8 | 10.4 |
| GUGCGAGUGCCACAGGAUAUACGUGGAUCGACAUGAGGAUCACCCAUGUAUAUCCUAAUAAUUGCGUAGAAGGGUGGUCAGUCGG |  |  | 786 | 289 |
| GUGCGGUGAGGAUAUACGUAGGUGAAAAUCUGUGUGCUCCUACAUGAGGAUCACCCAUGUAGAAGGCAUGUCAC | 15.5 | 27.8 |  |  |
| GUGCUUUGGGAGAAGGCCGUAUGCAAAGCAUACGGAGGAUAUUCAUACCGGAAACGGACAUGAGGAUCACCCAUGUGGCACAAA |  |  |  | 44.6 |
| GUGGCUAGUGCAGGAUAUUAGUGCGUGUAGUAUUGAGAAGGGCACAUGAGGAUCACCCAUGUGAUCAAUCACUGUUAAGGUCGC | 79.7 | 76.5 |  |  |
| GUGGUAUUCGUAGGAUAUCCGUCGCCACCGUGUGGAGAAGGACGAACAUGAGGAUCACCCAUGUAUCAUGGUGUGGACGCUGUC | 92.1 | 86.6 |  |  |
| GUGGUCAGACAUGAGGAUCACCCAUGUGGAAUAAAUAAGGACAAGGAUAUGGAAUAUAGGAUAUACCAGAAGGUGUGGUUGGUG |  |  | 70 | 86 |
| GUGGUCAGACAUGAGGAUCACCCAUGUGGAAUAAAUAAGGAGAAGGAUAUAGAAUAUAGGAUAUACUAGAAGGUCUGGUUGGUG |  |  | 67.3 | 73.1 |
| GUGGUCAGACAUGAGGAUCACCCAUGUGGAAUAAAUAAGGUUUAGGAUAUGGAAUAUAGGAUAUACCAGAAGGAAGGGUUGGUG |  |  | 125 | 135 |
| GUGUAGAUAGGAUAUGCUUAGAGCUUACGAAAGUAGGCUCUACAUGAGGAUCACCCAUGUAGAAGGGUCUACAC | 31.3 | 19.1 |  |  |
| GUGUAGUCAGGAUAUACAUAGGAAGAGAAGAGAAGAGAAGGACAUGAGGAUCACCCAUGUAGAAGGGACAGUGU | 46.7 | 40.9 |  |  |
| GUGUGAAUAGGAGGAUAUAUACAACAUGAGGAUCACCCAUGUACCCGUGUAGUAGAAGGUUUGUUUUUAUAUAAUAUUAUAUUU |  |  | 26.8 | 21.6 |
| GUGUGCUGAGGAUAUACAGAGGAAGAUAAGAUAAGAUAAUGACAUGAGGAUCACCCAUGUAGAAGGCAGAGUGU | 29.7 | 42.4 |  |  |
| GUGUGCUGAGGAUAUACAUAGGAAGAGAAGAGAAGAGAAGGACAUGAGGAUCACCCAUGUAGAAGGCAGAGUGU | 28.2 | 33.3 |  |  |
| GUUAAGUGAGGAUAUGGUGAGUAGUGCCUGAGCGCUGCUCACCAGAAGGCACAUGAGGAUCACCCAUGUAUAAC | 23 | 36 |  |  |
| GUUAUAAAGGUAGGAUAUUGUAUUAUAAUUAAAUAAGAAGGAUCUCACAUGAGGAUCACCCAUGUAAGAGGAUCACCCAUGUAG | 20.1 | 14.6 |  |  |
| GUUAUACAUGAGGAUCACCCAUGUCAAUGUAGUCGAGGAUAUGGGCAGCUAUGAGGCGUACUAGAAGGCGAUGAGU |  |  | 156 | 44.5 |

| Sequence | apparent Kd [1] [nM] | apparent Kd [2] [nM] | apparent Kd [3] [nM] | apparent Kd [4] [nM] |
| --- | --- | --- | --- | --- |
| GUUAUGCAGCAGGAUAUCCAUCCGCGGUAUGGUGGAGAAGGGCUGACAUGAGGAUCACCCAUGUGCGUCCUAGG | 39.9 | 104 |  |  |
| GUUAUGUUAGGAUAUGCUUAUGGUGGGUGCUCAGAUAUGAUGCAGAAGGGACAUGAGGAUCACCCAUGUACUGU | 484 | 310 |  |  |
| GUUAUUUAUGUAGGAUAUGCGAGGCGAGCCUGAGCAGAAGGACAUGAGGAUCACCCAUGUAUUGCGGUUUGUGUUCAGAUCGCU | 17.9 | 25.6 |  |  |
| GUUGGGUGUCAUGUCGCACAUGAGGAUCACCCAUGUAGGAGGUAGGAUAUCCACGAGUAACAAGAGGAGAAGGGCCGUUAGCGU | 27.9 | 33.6 |  |  |
| GUUUCGGGAGGAUAUGCGUGGAUUGUUCUCGUAUGUUGUUUACAUGAGGAUCACCCAUGUAGAAGGUCUGGAGC | 170 | 136 |  |  |
| GUUUUACAUGAGGAUCACCCAUGUGAGGAUAUAUUGUUAUUUUUAAUAUUUUUUAGUGGUAGAAGGCGCGUGAU | 31.4 | 26 |  |  |
| GUUUUAUAGAUCCAUUUUAACAACAUGAGGAUCACCCAUGUGCAGGAUAUCGUUUGUUUUAUAUUCGAGAAGGGCAAAUUCAUU | 44.3 | 102 |  |  |
| UAAAAGACUAGCGAUCUAAAGAUCACAUGAGGAUCACCCAUGUAGGAUAUGAGCAGAAAAUCUGCUCAGAAGGACAUGCUAGUC | 5.88 | 9.18 |  |  |
| UAAAAGCUAGGAUAUACAUGAGGAUCACCCAUGUCACGGGUGCCACACCGAAAGGUGCGUAGAAGGAGCCCAAA | 38.6 | 103 |  |  |
| UAAAAGUAGGUAGGAUAUCAUCACGGAAGAUCCUGGAUACUUAGUACAUGAGGAUCACCCAUGUAUGAGAAGGACCAGUGUUUG | 12.5 | 14.8 |  |  |
| UAAAAGUGAGGAUAUGCGAAGGCGUCUGAUAGACGAGGCUAGCAGAAGGCACAUGAGGAUCACCCAUGUGGGAU | 89.7 | 152 |  |  |
| UAAAAUAGUGUGAGGAUAUGCUGGUCCUUGGAUCAGCAGAAGGCACAUGAGGAUCACCCAUGUAGUUAAUUAUA | 41.8 | 268 |  |  |
| UAAACAUGAGGAUCACCCAUGUUAUGAUCGGUUGAUGAAAGUGAGGAUAUACAAAAUUUUAUGGAGUAGAAGGCACUGGGUUCU |  |  | 31.1 | 29.9 |
| UAAAGCUCCGAGAAGGUAUGCGUACAUGAGGAUCACCCAUGUCAAAGCAUAAGGAUAUCGUGUGCGUGCGUCGAAUGUAGGAAA |  |  | 10.2 | 5.55 |
| UAAAUACAUGAGGAUCACCCAUGUCAAAAGACAUGAGGAUAUGUACAGUCUUCGGUCUGUACAGAAGGCAUGAAUA |  |  | 464 | 35 |
| UAAAUGUCAGGAUAUUGUUAAUUUAGUUGUUUGUAUUAGUUCGAGAAGGGACAUGAGGAUCACCCAUGUUAAUU | 30.2 | 36 |  |  |
| UAAAUGUGAGGAUAUCAGGUGUGCUAGAGAACUGGUACAUCUGAGAAGGCACAUGAGGAUCACCCAUGUUCUUC | 39 | 207 |  |  |
| UAAAUGUGAGGAUAUUCGAAUAACACGGAGACGUGUUGUUCGGAGAAGGCACAUGAGGAUCACCCAUGUUCCUU | 22.7 | 219 |  |  |
